According to PubChem BioAssay AID588830 (Broad Institute, 2011):
Calls of active or inactive are those of the source.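 How the source made its calls: active means fitted IC50 for falling signal at or below ten times the top tested dose; inconclusive means flat fit with 30 to 70% signal loss, or poor fit; inactive means the rest.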

Assay: short-term cytotoxicity in ldlA[mSR-BI] cells, dose response, cytotoxicity control for SR-BI HDL uptake inhibitor project, cell-based, CellTiter-Glo luminescence, 3 h, dry powder (AID 588830)
Conditions: ldlA[mSR-BI] CHO cells viability, CellTiter-Glo ATP, 3 h; at 30 µM (top of the series)
How it was run: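 System: ldlA[mSR-BI] cells | Buffer or medium: Ham's F12 with 10% FCS and PSG | Doses: 8-concentration series per compound, added by pin transfer | Timing: 3 h compound exposure at 37 °C, 10 min reagent incubation | Measured by: Luminescence of cellular ATP via Cell Titer Glo reagent | Measure: Cytotoxicity IC50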
In the case of `C[C@H]1CN([C@@H](C)CO)C(=O)c2cc(NC(=O)Cc3cn(C)c4ccccc34)ccc2O[C@H]1CN(C)S(=O)(=O)c1ccc(F)cc1`, the activity change, negative = cytotoxicity is reported as -1.92% (inactive).

Same assay, conditions: ldlA[mSR-BI] CHO cells viability, CellTiter-Glo ATP, 3 h; at 35 µM (top of the series)
With `COC(=O)c1cn(C(=O)c2cccc3ccccc23)c2ccccc12` the activity change, negative = cytotoxicity was -13.3% (inactive). With `Cc1cc(C)c2c(c1)NC(c1cc3c(cc1Br)OCO3)C1CC=CC21` (configuration not stated) the activity change, negative = cytotoxicity was -9.46% (inactive). For `CCc1cc2cc3c(cc2nc1SCC(=O)OC(C)C)OCO3`, the activity change, negative = cytotoxicity was -2% (inactive). With `CNC[C@@H]1Oc2ccc(NC(=O)Cc3cn(C)c4ccccc34)cc2C(=O)N([C@H](C)CO)C[C@H]1C` the activity change, negative = cytotoxicity was -4.04% (inactive). With `CC(C)NC(=O)Nc1cccc2c1O[C@H](CN(C)Cc1ccc(Cl)c(Cl)c1)[C@@H](C)CN([C@@H](C)CO)C2=O` the activity change, negative = cytotoxicity was 3.31% (inactive). For `C[C@@H]1CN([C@H](C)CO)C(=O)c2cc(NC(=O)Cc3cn(C)c4ccccc34)ccc2O[C@@H]1CN(C)S(=O)(=O)c1ccc(F)cc1`, the activity change, negative = cytotoxicity was 2.73% (inactive). In the case of `C[C@H]1CN([C@@H](C)CO)C(=O)c2cccc(NC(=O)Nc3ccccc3)c2O[C@@H]1CN(C)C`, the activity change, negative = cytotoxicity is reported as -1.76% (inactive). For `COc1ccc(OC)c(CCNC(=O)c2ccc3c(c2)N(Cc2ccc(F)cc2)CCS3)c1`, the activity change, negative = cytotoxicity was -5.33% (inactive). For `C[C@H]1CN([C@@H](C)CO)C(=O)c2cc(NC(=O)Nc3ccccc3)ccc2O[C@@H]1CN(C)Cc1ccc(Cl)c(Cl)c1`, the activity change, negative = cytotoxicity was -3.67% (inactive). In the case of `C[C@@H]1CN([C@H](C)CO)C(=O)c2cc(NC(=O)Cc3cn(C)c4ccccc34)ccc2O[C@H]1CN(C)S(=O)(=O)c1ccccc1`, the activity change, negative = cytotoxicity is reported as 1.08% (inactive). For `CC(C)(C)NC(=O)N1CCN(c2ncccc2C(F)(F)F)CC1`, the activity change, negative = cytotoxicity was -3.5% (inactive). With `C[C@H](CO)N1C[C@H](C)[C@H](CN(C)S(=O)(=O)c2ccc(F)cc2)Oc2ccc(NC(=O)Cc3cn(C)c4ccccc34)cc2C1=O` the activity change, negative = cytotoxicity was -10% (inactive). For `COc1ccc(-c2nnn(CC(=O)N(C3CCCCC3)C(C)C(=O)NC3CCCC3)n2)cc1OC` (configuration not stated), the activity change, negative = cytotoxicity was -4.74% (inactive). In the case of `N#Cc1sc2nc(C3CC3)cc(-c3ccc(Cl)cc3)c2c1N`, the activity change, negative = cytotoxicity is reported as -7.15% (inactive). For `C[C@H]1CN([C@@H](C)CO)C(=O)c2cccc(NC(=O)Nc3ccccc3)c2O[C@@H]1CN(C)S(C)(=O)=O`, the activity change, negative = cytotoxicity was -1.01% (inactive). In the case of `O=C(Nc1ccc(-c2nc3ccc(NC(=O)c4ccc(Cl)cc4)cc3[nH]2)cc1)c1ccc(Cl)cc1`, the activity change, negative = cytotoxicity is reported as 3.4% (inactive). In the case of `COc1ccc([C@H]2CC(=O)C=C(c3cccc4c3sc3ccccc34)C2)cc1OC`, the activity change, negative = cytotoxicity is reported as -5.27% (inactive). With `CCC(=O)N1CCc2cc(-c3csc(NC(=O)c4ccco4)n3)ccc21` the activity change, negative = cytotoxicity was -8.77% (inactive). With `C[C@H]1CN([C@@H](C)CO)C(=O)c2cc(NC(=O)Cc3cn(C)c4ccccc34)ccc2O[C@@H]1CN(C)S(=O)(=O)c1ccc(F)cc1` the activity change, negative = cytotoxicity was 1.18% (inactive). For `CC(C)OCCCNC(=O)c1ccc(C2SCC(=O)N2Cc2ccco2)cc1` (configuration not stated), the activity change, negative = cytotoxicity was -4.74% (inactive). In the case of `CCc1sc(N2C(=O)C3C4CCC(C4=C(C)C)C3C2=O)nc1-c1ccccc1` (configuration not stated), the activity change, negative = cytotoxicity is reported as -2.48% (inactive). In the case of `Cc1ccccc1NC(=O)NCC1CCN(c2ccc(S(=O)(=O)N3CCOCC3)cc2)CC1`, the activity change, negative = cytotoxicity is reported as -8.7% (inactive). With `CCn1c(COc2c(C)cccc2C)nnc1SCC(=O)N1CCN(c2ccccc2)CC1` the activity change, negative = cytotoxicity was -9.72% (inactive). For `C[C@@H]1CN([C@H](C)CO)C(=O)c2cc(NC(=O)Cc3cn(C)c4ccccc34)ccc2O[C@H]1CN(C)S(C)(=O)=O`, the activity change, negative = cytotoxicity was 3.58% (inactive). For `O=C(Nc1ccc(Cl)cc1C(=O)c1ccc(Cl)cc1)c1cc(Br)ccc1NS(=O)(=O)c1ccc(Cl)cc1`, the activity change, negative = cytotoxicity was -10% (inactive). For `C[C@H]1CN([C@@H](C)CO)C(=O)c2cccc(NC(=O)Nc3ccc(F)cc3)c2O[C@@H]1CN(C)Cc1ccc(Cl)c(Cl)c1`, the activity change, negative = cytotoxicity was -26.7% (inactive). For `COc1cccc(-c2csc(N3CCN(C(=S)Nc4cccc(Cl)c4)CC3)n2)c1`, the activity change, negative = cytotoxicity was -9.99% (inactive). In the case of `O=C(Nc1cc(C(F)(F)F)ccc1Cl)c1ccccc1NS(=O)(=O)c1ccc(Cl)cc1`, the activity change, negative = cytotoxicity is reported as -7.07% (inactive). For `C[C@@H]1CN([C@H](C)CO)C(=O)Cc2cc(NC(=O)Cc3cn(C)c4ccccc34)ccc2O[C@H]1CN(C)S(=O)(=O)c1ccc(F)cc1`, the activity change, negative = cytotoxicity was 1.4% (inactive). With `C[C@H](CO)N1C[C@H](C)[C@H](CN(C)S(=O)(=O)c2ccc(F)cc2)Oc2ccc(NC(=O)CCC(F)(F)F)cc2C1=O` the activity change, negative = cytotoxicity was -1.99% (inactive). For `C[C@@H]1CN([C@@H](C)CO)C(=O)c2cc(NC(=O)Cc3cn(C)c4ccccc34)ccc2O[C@H]1CN(C)S(=O)(=O)c1ccc(F)cc1`, the activity change, negative = cytotoxicity was -8.52% (inactive). With `C[C@H](CO)N1C[C@H](C)[C@H](CN(C)S(=O)(=O)c2ccc(F)cc2)Oc2ccc(NC(=O)Cc3ccccc3)cc2C1=O` the activity change, negative = cytotoxicity was -1.65% (inactive). For `Cc1cc(C)n(CC(=O)NC2CCCc3c2cnn3-c2ccc(C)c(C)c2)n1` (configuration not stated), the activity change, negative = cytotoxicity was -4.16% (inactive). For `O=C(Nc1cccc(NC(=O)c2cc([N+](=O)[O-])ccc2Cl)n1)c1cc([N+](=O)[O-])ccc1Cl`, the activity change, negative = cytotoxicity was -7.2% (inactive). In the case of `C[C@@H]1CN([C@H](C)CO)C(=O)c2cc(NC(=O)Cc3cn(C)c4ccccc34)ccc2O[C@H]1CN(C)S(=O)(=O)c1ccc(F)cc1`, the activity change, negative = cytotoxicity is reported as 1.06% (inactive). In the case of `O=C(Nc1ccc(-c2nc3ccc(NC(=O)c4ccccc4[N+](=O)[O-])cc3[nH]2)cc1)c1ccccc1[N+](=O)[O-]`, the activity change, negative = cytotoxicity is reported as 6.32% (inactive). In the case of `C[C@@H]1CN([C@H](C)CO)C(=O)c2cc(NC(=O)Cc3cn(C)c4ccccc34)ccc2O[C@H]1CN(C)S(=O)(=O)c1ccc(Cl)cc1`, the activity change, negative = cytotoxicity is reported as -0.219% (inactive). For `Cc1cc(SC(C)C(=O)Nc2ncc(Cl)cc2Cl)nc2ccccc12` (configuration not stated), the activity change, negative = cytotoxicity was -10.7% (inactive). In the case of `C[C@H]1CN([C@@H](C)CO)C(=O)c2cccc(NS(C)(=O)=O)c2O[C@@H]1CN(C)Cc1ccc(Cl)c(Cl)c1`, the activity change, negative = cytotoxicity is reported as 1.6% (inactive). For `O=C(Nc1ccc(-c2nc3cc(NC(=O)c4ccccc4[N+](=O)[O-])ccc3o2)cc1)c1ccccc1[N+](=O)[O-]`, the activity change, negative = cytotoxicity was 1.25% (inactive). In the case of `O=C(Nc1ccc(-c2nc3cc(NC(=O)c4ccc(NC(=O)c5cccc6ccccc56)cc4)ccc3[nH]2)cc1)c1ccc(NC(=O)c2cccc3ccccc23)cc1`, the activity change, negative = cytotoxicity is reported as 2.1% (inactive). With `C[C@H]1CN([C@@H](C)CO)C(=O)c2cccc(NC(=O)Nc3ccccc3)c2O[C@@H]1CN(C)Cc1ccc(Cl)c(Cl)c1` the activity change, negative = cytotoxicity was -15.5% (inactive). With `C[C@@H]1CN([C@@H](C)CO)C(=O)c2cc(NC(=O)Cc3cn(C)c4ccccc34)ccc2O[C@@H]1CN(C)S(=O)(=O)c1ccc(F)cc1` the activity change, negative = cytotoxicity was 2.84% (inactive). With `O=C(Nc1ccccc1)c1ccccc1NS(=O)(=O)c1ccc(Cl)cc1` the activity change, negative = cytotoxicity was -7.39% (inactive). For `O=C(Nc1ccccc1Cl)c1ccccc1NS(=O)(=O)c1ccccc1`, the activity change, negative = cytotoxicity was -1.11% (inactive). For `C[C@@H]1CN([C@H](C)CO)C(=O)c2cc(NC(=O)Cc3cn(C)c4ccccc34)ccc2O[C@H]1CN(C)C(=O)Nc1ccc(F)cc1`, the activity change, negative = cytotoxicity was 4.57% (inactive).
